Data on 32 compounds can be found in ChEMBL document CHEMBL1150169, “Fatty acid synthase inhibitors from plants: isolation, structure elucidation, and SAR studies” (J Nat Prod, 2002).

The subject of assay [1] is Candida albicans. The assay can be described thus: Antifungal activity against Candida albicans ATCC 90028. The class given is functional, organism-based.
Assay [2] relates to Cryptococcus neoformans. Briefly: Antifungal activity against Cryptococcus neoformans ATCC 90113. The class given is functional, organism-based.
A short description of assay [3]: Inhibition of Saccharomyces cerevisiae fatty acid synthase. An outline of the steps: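 Yeast FAS semipurified by 50% ammonium sulfate precipitation of lysate (pH 6.6 phosphate, EDTA, DTT, protease inhibitors), dialyzed, and diluted to 250 mOD/min/mL. Samples preincubated with enzyme 30 min at room temperature, then mixed 1:1 with mix of 1 mM malonyl CoA and NADPH, 40 µM acetyl CoA, and 2 mM DTT. A340 read kinetically; rate over initial 2 min. IC50 from dose-response curves.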

Values after ≈ are worked out from the molar mass of the structure shown.

Consider `Cc1c(-c2ccccc2)oc2c(C(=O)O)cccc2c1=O`, for which the 50% inhibitory concentration (IC50) in assay [1], in assay [2] and in assay [3] was over 50 µg/mL throughout.
Turning to `COc1ccc(-c2cc(=O)c3c(O)cc(O)cc3o2)cc1-c1c(OC)cc(O)c2c(=O)cc(-c3ccc(O)cc3)oc12`, the half-maximal inhibitory concentration (IC50) in assay [1] is over 50 µg/mL; in assay [2], over 50 µg/mL; in assay [3], 49 µg/mL (≈ 86.5 µM).
For `O=c1c(-c2ccc(O)cc2)coc2cc(O)c(O)cc12`, the IC50 in assay [1] is over 50 µg/mL; in assay [2] it was over 50 µg/mL; in assay [3], 50 µg/mL (≈ 185 µM).
Take `O=c1cc(-c2ccc(Cl)cc2)oc2ccc(Br)cc12`: the IC50 in assay [1], in assay [2] and in assay [3] was over 50 µg/mL in each case.
Turning to `C=C(C)C(O)Cc1c(O)ccc(C(=O)/C=C/c2ccc(O)cc2)c1O` (stereo unspecified), the half-maximal inhibitory concentration (IC50) in assay [1] was found to be 20 µg/mL (≈ 58.8 µM); in assay [2] it was 50 µg/mL (≈ 147 µM); in assay [3], 46 µg/mL (≈ 135 µM).
On to `CC1(C)CC[C@]2(C(=O)O)CC[C@]3(C)C(=CC[C@@H]4[C@@]5(C)C[C@@H](O)[C@H](O)[C@@](C)(COC(=O)c6cc(O)c(O)c(O)c6)[C@@H]5[C@H](O)C[C@]43C)[C@@H]2C1`, for which the half-maximal inhibitory concentration (IC50) in assay [1], in assay [2] and in assay [3] was over 50 µg/mL throughout.
`O=Cc1cc(-c2coc3cc(O)cc(O)c3c2=O)ccc1O`: the IC50 in assay [1] is over 50 µg/mL; in assay [2] it was over 50 µg/mL; in assay [3] it was 2.3 µg/mL (≈ 7.71 µM).
`Cc1ccc2oc(-c3ccc(Cl)cc3)cc(=O)c2c1`: the half-inhibitory concentration (IC50) in assay [1], in assay [2] and in assay [3] was over 50 µg/mL throughout.
As to `O=c1cc(-c2ccc(Cl)cc2)oc2c(Br)cc(Br)cc12`, the concentration for half-maximal inhibition (IC50) in assay [1], in assay [2] and in assay [3] was over 50 µg/mL each time.
Consider `O=c1cc(-c2ccccc2)oc2c(Br)cc(Br)cc12`, for which the half-maximal inhibitory concentration (IC50) in assay [1], in assay [2] and in assay [3] was over 50 µg/mL throughout.
For `COc1cc2c(=O)oc3c(OC)c(O[C@@H]4O[C@H](CO)[C@@H](O)[C@H](O)[C@H]4O)cc4c(=O)oc(c1OC)c2c34`, the 50% inhibitory concentration (IC50) in assay [1], in assay [2] and in assay [3] was over 50 µg/mL each time.
Consider `O=C1c2c(O)cc(O)cc2OC(c2ccc(O)cc2O)C1O` (stereo unspecified), for which the 50% inhibitory concentration (IC50) in assay [1], in assay [2] and in assay [3] was over 50 µg/mL throughout.
`Cc1cc2oc(-c3ccccc3)cc(=O)c2cc1Cl`: the IC50 in assay [1], in assay [2] and in assay [3] was over 50 µg/mL throughout.
`COc1cc(O)c(C(=O)CCc2ccccc2)c(O)c1`: the IC50 in assay [1], in assay [2] and in assay [3] was over 50 µg/mL each time.
With `O=C1c2c(O)cc(O)c(C3C(=O)c4c(O)cc(O)cc4OC3c3ccc(O)cc3)c2OC(c2ccc(O)c(O)c2)C1O` (stereo unspecified), the half-maximal inhibitory concentration (IC50) was over 50 µg/mL in assay [1], over 50 µg/mL in assay [2] and 23 µg/mL (≈ 40 µM) in assay [3].
Take `C=C(C)C(O)Cc1cc(-c2coc3cc(O)cc(O)c3c2=O)ccc1O` (stereo unspecified): the 50% inhibitory concentration (IC50) in assay [1], in assay [2] and in assay [3] was over 50 µg/mL throughout.
Regarding `O=C1c2c(O)cc(O)cc2OC(c2ccc(O)cc2)C1c1c(O)cc(O)c2c(=O)cc(-c3ccc(O)c(O)c3)oc12` (stereo unspecified), the IC50 in assay [1] was over 50 µg/mL; in assay [2], over 50 µg/mL; in assay [3], 30 µg/mL (≈ 53.9 µM).
For `Oc1cc(O)c2c(c1)O[C@H](c1ccc(O)c(O)c1)[C@H](O)C2` [(-)-EPICATECHIN], the half-inhibitory concentration (IC50) in assay [1], in assay [2] and in assay [3] was over 50 µg/mL each time.
Regarding `CC1(C)C=Cc2c(cc3occ(-c4ccc(O)cc4)c(=O)c3c2O)O1` [ALPINUMISOFLAVONE], the IC50 in assay [1], in assay [2] and in assay [3] was over 50 µg/mL in each case.
On to `O=C1c2c(O)cc(O)cc2OC1(O)Cc1cc(O)c(O)c(O)c1` (stereo unspecified) [AMARANOL A], for which the half-inhibitory concentration (IC50) in assay [1], in assay [2] and in assay [3] was over 50 µg/mL in each case.
For `COc1c(O)cc(CC2(O)Oc3cc(O)cc(O)c3C2=O)cc1O` (stereo unspecified) [AMARONOL B], the IC50 in assay [1], in assay [2] and in assay [3] was over 50 µg/mL throughout.
On to `O=c1cc(-c2ccc(O)c(-c3c(O)cc(O)c4c(=O)cc(-c5ccc(O)cc5)oc34)c2)oc2cc(O)cc(O)c12` [AMENTOFLAVONE], for which the values for the half-maximal inhibitory concentration (IC50) in assay [1], in assay [2] and in assay [3] were over 50 µg/mL, over 50 µg/mL and 7 µg/mL (≈ 13 µM), respectively.
On to `O=c1cc(-c2ccc(O)cc2)oc2cc(O)cc(O)c12` [APIGENIN], for which the concentration for half-maximal inhibition (IC50) in assay [1] was over 50 µg/mL; in assay [2], 20 µg/mL (≈ 74 µM); in assay [3], 37.5 µg/mL (≈ 139 µM).
On to `CC1(C)CC[C@]2(C(=O)O)CC[C@]3(C)C(=CC[C@@H]4[C@@]5(C)C[C@@H](O)[C@H](O)[C@@](C)(CO)[C@@H]5CC[C@]43C)[C@@H]2C1` [ARJUNOLIC ACID], for which the 50% inhibitory concentration (IC50) was over 50 µg/mL in assay [1], 20 µg/mL (≈ 40.9 µM) in assay [2] and 27.5 µg/mL (≈ 56.3 µM) in assay [3].
Regarding `COc1cc(O)c(C(=O)CCc2ccc(O)cc2)c(O)c1` [ASEBOGENIN], the IC50 in assay [1], in assay [2] and in assay [3] was over 50 µg/mL in each case.
For `COc1cc2oc(-c3ccccc3)cc(=O)c2c(OC)c1OC` [BAICALEIN TRIMETHYL ETHER], the half-inhibitory concentration (IC50) in assay [1], in assay [2] and in assay [3] was over 50 µg/mL in each case.
Take `O=c1cc(-c2ccccc2)oc2cc(O)c(O)c(O)c12` [BAICALEIN]: the IC50 in assay [1] is 6 µg/mL (≈ 22.2 µM); in assay [2] it was over 50 µg/mL; in assay [3], 25 µg/mL (≈ 92.5 µM).
Regarding `O=C(O)[C@H]1O[C@@H](Oc2cc3oc(-c4ccccc4)cc(=O)c3c(O)c2O)[C@H](O)[C@@H](O)[C@@H]1O` [BAICALIN], the IC50 in assay [1], in assay [2] and in assay [3] was over 50 µg/mL in each case.
In the case of `C=C(C)[C@@H]1CC[C@]2(C(=O)O)CC[C@]3(C)[C@H](CC[C@@H]4[C@@]5(C)CC[C@H](O)C(C)(C)[C@@H]5CC[C@]43C)[C@@H]12` [BETULINIC ACID], the half-maximal inhibitory concentration (IC50) in assay [1], in assay [2] and in assay [3] was over 50 µg/mL throughout.
With `COc1ccc(-c2coc3cc(O)cc(O)c3c2=O)cc1` [BIOCHANIN], the half-inhibitory concentration (IC50) in assay [1], in assay [2] and in assay [3] was over 50 µg/mL each time.
`C/C=C/C/C=C/CCC(=O)[C@H]1O[C@H]1C(N)=O` [CERULENIN]: the figures for the IC50 in assay [1], in assay [2] and in assay [3] were 0.4 µg/mL (≈ 1.79 µM), 0.15 µg/mL (≈ 0.672 µM) and 0.15 µg/mL (≈ 0.672 µM), respectively.
In the case of `O=C(O)C[C@@H]1C(=O)O[C@H]2[C@@H]3OC(=O)c4cc(O)c(O)c(O)c4-c4c(cc(O)c(O)c4O)C(=O)OC[C@H]2O[C@@H](OC(=O)c2cc(O)c(O)c(O)c2)[C@@H]3OC(=O)c2cc(O)c(O)c3c2[C@H]1[C@H](O)C(=O)O3` [CHEBULAGIC ACID], the IC50 in assay [1], in assay [2] and in assay [3] was over 50 µg/mL in each case.

As a reminder, the IC50 is the midpoint of a concentration-inhibition curve.
